Source: ChEMBL document CHEMBL1131384, “Synthesis and structure-activity relationships of potent and orally active 5-HT4 receptor antagonists: indazole and benzimidazolone derivatives” (J Med Chem, 1998)

What was measured:
[1] = target: 5-hydroxytryptamine receptor 4 (Rattus norvegicus) (UniProt Q62758); assay: Antagonistic activity by ability to block serotonin induced relaxation (mediated by activation of 5-hydroxytryptamine 4 receptor) in carbamylcholine (10e-6 M) contracted esophagus at a concentration of 10e-6 M.; assay type: functional, tissue-based
Procedure, shortened: (§1)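 Isolated rat esophagus precontracted with carbamylcholine (10^-6 M). Tissue was challenged with serotonin (1 µM) in the presence of the antagonist at a given concentration or of vehicle. Relaxation was recorded as % relaxation to 10^-6 M 5-HT, given as mean ± SEM with the number of determinations.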

[2] = target: 5-hydroxytryptamine receptor 4 (Rattus norvegicus) (UniProt Q62758); assay: Antagonistic activity evaluated by ability to block serotonin induced relaxation via 5-hydroxytryptamine 4 receptor) in carbamylcholine (10e-6 M) contracted esophagus at a concentration of 0.1 mg/kg (p.o.); assay type: functional, organism-based; parameters: dose 0.1 mg/kg
Procedure, shortened: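 Rats were dosed with the antagonist by oral gavage. Esophagus was removed 3 h after dosing and challenged ex vivo with serotonin. Read-out was % relaxation of the carbamylcholine-contracted tissue to 10^-6 M 5-HT, given as mean ± SEM with the number of determinations.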

[3] = target: 5-hydroxytryptamine receptor 4 (Rattus norvegicus) (UniProt Q62758); assay: Antagonistic activity by ability to block serotonin induced relaxation (mediated by activation of 5-hydroxytryptamine 4 receptor) in carbamylcholine (10e-6 M) contracted esophagus at a concentration of 10e-7 M.; assay type: functional, tissue-based; procedure, shortened: as §1
[4] = target: Adrenergic receptor alpha-1 (Rattus norvegicus) (UniProt P15823+P23944+P43140); assay: Affinity for the alpha-1 adrenergic receptor determined by the displacement of [3H]prazosin from rat whole brain tissue.; assay type: tissue-based

Sequence of 5-hydroxytryptamine receptor 4 (Rattus norvegicus) (Q62758 whole entry): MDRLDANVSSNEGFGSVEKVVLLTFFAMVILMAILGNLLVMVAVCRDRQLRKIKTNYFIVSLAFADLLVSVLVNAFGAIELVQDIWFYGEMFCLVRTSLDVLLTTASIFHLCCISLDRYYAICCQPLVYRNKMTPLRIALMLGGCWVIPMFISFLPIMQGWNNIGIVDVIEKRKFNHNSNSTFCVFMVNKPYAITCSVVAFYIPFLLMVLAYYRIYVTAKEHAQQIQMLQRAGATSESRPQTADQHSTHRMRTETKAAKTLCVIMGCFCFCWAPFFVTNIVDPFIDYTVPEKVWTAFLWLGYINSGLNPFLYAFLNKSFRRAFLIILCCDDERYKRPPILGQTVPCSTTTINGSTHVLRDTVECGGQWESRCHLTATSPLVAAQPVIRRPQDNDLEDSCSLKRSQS

Row | Structure (SMILES) | Relaxation [1] [%] | Relaxation [2] [%] | Relaxation [3] [%] | pKi [4]
1 | CCC(C)n1c(=O)n(C(=O)NC2CC3CCC(C2)N3C)c2ccccc21 (centres undefined) | 8.8 | – | – | –
2 | CC(C)n1nc(C(=O)NC2CCN(CCCCCc3ccccc3)CC2)c2ccccc21 | 43.7 | – | – | –
3 | CC(C)n1nc(C(=O)NCCN2CCC(N)CC2)c2ccccc21 | 36.8 | 41 | – | –
4 | CC(C)n1c(=O)n(C(=O)NC2CCN(CCCOc3ccc(F)cc3)CC2)c2ccccc21 | – | – | 62 | –
5 | CC(C)n1nc(C(=O)NCCN2CCC(NS(C)(=O)=O)CC2)c2ccccc21 | 7.3 | 29 | – | –
6 | CCC(=O)NC1CCN(CCNC(=O)c2nn(C(C)C)c3ccccc23)CC1 | – | 36 | 11.3 | –
7 | CC(C)n1nc(C(=O)NCCCCN2CCCCC2)c2ccccc21 | 3.3 | 49 | 43.3 | 5.2
8 | CC(C)n1nc(C(=O)NC2CCN(CCNC(=O)C34C[C@H]5C[C@@H](C3)C[C@@H](C4)C5)CC2)c2ccccc21 | 1 | – | 38.5 | –
9 | CN1C2CCC1CC(NC(=O)c1cn(C)c3ccccc13)C2 (centres undefined) | 47.3 | – | – | –
10 | CC(C)n1nc(C(=O)NCCN2CCc3ccccc3C2)c2ccccc21 | 20.3 | 41 | – | –
11 | CC(C)n1nc(C(=O)NCCN2CCCC2)c2ccccc21 | 4.3 | 51 | – | < 4
12 | CN1C2CCC1CC(NC(=O)n1c(=O)n(C)c3ccccc31)C2 (centres undefined) | 7.3 | – | – | –
13 | CC(C)n1nc(C(=O)NCCN2CCN(C(=O)c3ccccc3)CC2)c2ccccc21 | 19.8 | – | – | –
14 | CC(C)n1nc(C(=O)NCCN2CCN(Cc3ccccc3)CC2)c2ccccc21 | 9.1 | – | – | –
15 | CC(C)n1nc(C(=O)NCCN2CCC(NC(=O)Cc3ccccc3)CC2)c2ccccc21 | 5.6 | 39 | 23.7 | –
16 | CC(C)n1c(=O)n(C(=O)NC2CC3CCC(C2)N3CCCOc2ccc(F)cc2)c2ccccc21 (centres undefined) | 2.1 | – | 29.5 | –
17 | CCn1nc(C(=O)NC2CC3CCC(C2)N3C)c2ccccc21 (centres undefined) | 6.7 | – | – | –

Row | Structure (SMILES) | Relaxation [1] [%] | Relaxation [2] [%] | Relaxation [3] [%] | pKi [4]
18 | CC(C)n1nc(C(=O)NCCN2CCC(NC(=O)Nc3ccc(F)cc3)CC2)c2ccccc21 | 6.3 | 45.5 | 44.8 | –
19 | CC(C)n1nc(C(=O)NC2CCNCC2)c2ccccc21 | 32 | – | – | –
20 | CCC(C)n1cc(C(=O)NC2CC3CCC(C2)N3C)c2ccccc21 (centres undefined) | 57.8 | – | – | –
21 | CC(C)n1nc(C(=O)NCCN2CCC(Cc3ccccc3)CC2)c2ccccc21 | 16.4 | 26 | 42 | –
22 | CC(C)n1nc(C(=O)NC2CC3CCC(C2)N3CCCOc2ccc(F)cc2)c2ccccc21 (centres undefined) | 17.7 | – | 22.2 | –
23 | CC(C)n1nc(C(=O)NCCN2CCCCCC2)c2ccccc21 | 4.8 | 52 | – | 5
24 | CC(C)n1cc(C(=O)NC2CC3CCC(C2)N3C)c2ccccc21 (centres undefined) | 25.3 | – | – | –
25 | CCCn1cc(C(=O)NC2CC3CCC(C2)N3C)c2ccccc21 (centres undefined) | 34.3 | – | – | –
26 | CN1C2CCC1CC(NC(=O)c1c[nH]c3ccccc13)C2 (centres undefined) | 60 | – | – | –
27 | CC(C)n1nc(C(=O)NCCN2CCOCC2)c2ccccc21 | 19.8 | – | 42.3 | –
28 | CCn1cc(C(=O)NC2CC3CCC(C2)N3C)c2ccccc21 (centres undefined) | 44.8 | – | – | –
29 | CC(C)n1nc(C(=O)NCCN2CCC(NC(=O)Nc3ccccc3)CC2)c2ccccc21 | 11 | 33.7 | – | –
30 | CC(C)n1c(=O)n(C(=O)NC2CCN(C)CC2)c2ccccc21 | 7.5 | – | 40.8 | –
31 | CC(C)n1nc(C(=O)NCCN2CCC(NC(=O)NCc3ccccc3)CC2)c2ccccc21 | 3.3 | 30 | – | –
32 | CCCC(=O)NC1CCN(CCNC(=O)c2nn(C(C)C)c3ccccc23)CC1 | – | 51 | 26.5 | –
33 | CCN(CC)CCNC(=O)c1nn(C(C)C)c2ccccc12 | 26.8 | – | – | –
34 | CCCn1nc(C(=O)NC2CC3CCC(C2)N3C)c2ccccc21 (centres undefined) | 2.5 | – | – | –
